Assay results: ChEMBL document CHEMBL4513216, “Probing the Open Global Health Chemical Diversity Library for Multistage-Active Starting Points for Next-Generation Antimalarials” (ACS Infect Dis, 2020)

Assay: Toxicity liver stage against HepG2, at 10uM
Format: cell-based
Set-up: test concentration 10 uM, cell line HepG2-A16-CD81EGFP
Details: human, HepG2-A16-CD81EGFP cells; read-out: INHIBITION
In short: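 Uninfected HepG2-A16-CD81EGFP cells, 3 × 10^3 per well, 1536-well, plated on prespotted compound at 10 μM final, parasite-free screening media added to match infected plates; puromycin 10 μM positive, DMSO 0.5% negative; run in parallel with 48 h PbLuc assay at 37 °C, 5% CO2; viability by CellTiter-Glo luminescence, normalized to controls.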

Compound	cytotoxicity at 10 µM [%]
COc1ccc2nnc(C(=O)NCC3CCCC3)nc2c1	-3.35
OC[C@H]1CN(C2Cc3ccccc3C2)C[C@H]1CN1CCC(O)CC1	0.0255
Cc1nonc1CN(C)c1nc(-c2cccnc2)nc2c1CCNC2	4.05
O=C(CCS(=O)(=O)c1ccccc1)N1CCCC(n2cccn2)C1 (stereo not given)	-14.7
Cc1nc(N2CCCC2)nc2c1CCN(C(=O)NC1CCCC1)CC2	3.8
Cc1cccc(-c2cccc(CC3(C(=O)O)CCOCC3)c2)c1	-25.7
Cc1nnc(N2CCCC3(CN(Cc4ccc(F)cc4)CCO3)C2)o1 (stereo not given)	-6.63
Cc1ccc(C)c(S(=O)(=O)NC(=O)c2cccc3c2OCCO3)c1	-4.77
CC(c1ccncc1)N(CCN(C)C)C(=O)Nc1ccc(Cl)cc1 (stereo not given)	8.88
Cc1ccccc1C(=O)NC1CCN(c2cnn(C)c2)C1=O (stereo not given)	4.19
Cc1nc(CN2CCN(C(=O)c3cc(C4CC4)on3)CC2)cs1	2.21
COc1cccc(-c2noc(-c3ccc(NCC(C)O)nc3)n2)c1OC (stereo not given)	-5.82
Cc1nc(C)c(C(=O)N2CCCN(Cc3cnn(C)c3)CC2)s1	-9.58
O=C1CC2(CCN(c3nccc(-c4cc(C(=O)O)ccn4)n3)CC2)CN1	2.16
Cn1ccnc1CN1CCCN(C(=O)c2ccc(O)nc2)CC1	-26.3
Cc1ccc(CN2CCOC3(CCCN(C(=O)c4ccco4)C3)C2)o1 (stereo not given)	-3.27
CCCNC(=O)c1[nH]nc(C2CC2)c1Br	-0.587
O=c1n(CCNCc2cccc3ccccc23)nc2ccccn12	0.551
CSc1ccc(OC(C)C(=O)Nc2c(C)n[nH]c2C)cc1 (stereo not given)	6.8
CN1CCc2[nH]nc(C(=O)N3CCC4(CCCO4)CC3)c2C1	-47.1
CNc1nc(C2CCCN(C(=O)C3CCCCC3)C2)nc2c1CNCC2 (stereo not given)	-1.85
O=C1CO[C@H]2CN(Cc3ccc4c(c3)OCO4)C[C@H]2N1	0.801
COc1ccccc1CNC(=O)N1CCN(Cc2cc(C)on2)CC1	-9.07

Compound	cytotoxicity at 10 µM [%]
COCC1c2nnn(C)c2CCN1C(=O)COc1ccccc1OC (stereo not given)	-105
CCSc1ccc(C(=O)N2CCC3(CC2)[C@H](O)C[C@@H]3O)s1	1.34
Cc1nccn1C1CCCN(C(=O)c2ccc3c(c2)COC3)C1 (stereo not given)	-10.8
NC(=O)CN1CCCN(C(=O)Cc2ccc3c(c2)OCCO3)CC1	0.169
CC(C)n1nnnc1-c1ccc(NC(=O)CC(F)(F)F)cc1F	6.62
CSc1ccc(-n2nnc(C(=O)O)c2-c2ccccn2)cc1	-3.01
CCOc1cncc(N(C)CC(=O)NC)n1	2.16
O=C(Nc1cccnc1-n1cc(Br)cn1)C1CCCC1	-33.1
O=C(O)c1csc(S(=O)(=O)N2CCCc3cc(OC(F)F)ccc32)c1	-9.69
CCC(C)(C)NC(=O)C1CC(=O)N(CC2CC2)C1 (stereo not given)	-4.72
c1cc(C[C@H]2[C@H](N3CCOCC3)CCN2Cc2ccoc2)ccn1	10.2
Cc1ccc2cc(C(=O)N3CCN(S(C)(=O)=O)CC3)[nH]c2c1	-58.1
O=C(Cc1ccc2c(c1)OCCO2)NC1CCCC1	-3.07
CCn1cnnc1C1CCN(C(=O)c2ccc(Cl)cc2OC)CC1	-1.94
O=C(CCc1cccs1)NCC1CCCN1c1cccnn1 (stereo not given)	-1.9
Cc1ccnc(C2CN(c3ncccn3)C2)n1	2.55
Cc1cnn(CC2CCCN2C(=O)c2cc3c(F)cccc3[nH]2)c1 (stereo not given)	-12.7
Cc1nc(CN2CCO[C@H]3CN(C(=O)Cc4cccs4)C[C@H]32)cs1	-124
CC(=O)N1CCCN(C(=O)NCCNc2ccccn2)CC1	-4.07
O=C(CC1CCCC1)N1CCN(c2ccc(-n3cncn3)nn2)CC1	-11.9
Cc1cc(C(=O)N2C[C@@H]3CC[C@H]2CN(C(=O)c2ccncc2)C3)cs1	-2.56
CCn1ncc(-c2cc(C(F)F)nc3sc(C(N)=O)c(N)c23)c1C	10.3
